Experimental data published in ChEMBL document CHEMBL1938354 (Eur J Med Chem, 2012).
Activity calls are given as the source filed them. The calls are words filed in the database; no cut-off is given here.

Tests used:
[1] = target: T1, Aldo-keto reductase family 1 member B10 (Homo sapiens, UniProt O60218); test: Inhibition of human recombinant N-terminus His6-tagged AKR1B10 expressed in Escherichia coli BL21 DE3 assessed as pyridine-3-aldehyde reduction by spectrometric analysis
How it was run: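 Purified recombinant 6-His AKR1B10 was assayed at 25 °C in 0.1 M potassium phosphate, pH 7.4, with 0.1 mM NADPH and 0.2 mM pyridine-3-aldehyde. Reductase rate was followed as NADPH absorbance change at 340 nm. IC50 is the mean of at least three determinations.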
Target sequence in this assay (O60218 whole entry): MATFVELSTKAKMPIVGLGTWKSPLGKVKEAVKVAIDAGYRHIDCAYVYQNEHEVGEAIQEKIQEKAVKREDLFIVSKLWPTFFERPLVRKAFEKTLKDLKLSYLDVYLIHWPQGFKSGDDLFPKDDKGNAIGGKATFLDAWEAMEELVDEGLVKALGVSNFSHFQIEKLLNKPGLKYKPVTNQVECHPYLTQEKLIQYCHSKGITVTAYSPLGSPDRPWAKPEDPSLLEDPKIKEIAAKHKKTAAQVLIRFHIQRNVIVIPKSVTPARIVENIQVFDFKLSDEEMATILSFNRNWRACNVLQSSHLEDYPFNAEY

Homo sapiens = species on record: Homo sapiens; test: Selectivity ratio of IC50 for human recombinant N-terminus His6-tagged AKR1B1 to IC50 for human recombinant N-terminus His6-tagged AKR1B10
How it was run: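 IC50 values for purified recombinant AKR1B1 and AKR1B10 were each determined at 25 °C in 0.1 M potassium phosphate, pH 7.4, with 0.1 mM NADPH and 0.2 mM pyridine-3-aldehyde, by NADPH absorbance at 340 nm. Each IC50 is the mean of at least three determinations. The ratio is AKR1B1 IC50 over AKR1B10 IC50.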

[2] = target: Aldo-keto reductase family 1 member B1 (Homo sapiens, UniProt P15121); test: Inhibition of human recombinant N-terminus His6-tagged AKR1B1 expressed in Escherichia coli BL21 DE3 assessed as pyridine-3-aldehyde reduction by spectrometric analysis
U-937 [3] = test: Growth inhibition of human U937 cells at 0.2 uM by trypan blue dye exclusion assay; format: functional, cell-based
[4] = target: Aldo-keto reductase family 1 member B10 (Homo sapiens, UniProt O60218, Q114T); test: Competitive inhibition at human recombinant N-terminus His6-tagged AKR1B10 Gln114Thr mutant expressed in Escherichia coli BL21 DE3 assessed as inhibition of NADP+ linked geraniol oxidation by fluorescence analysis
Chain of Aldo-keto reductase family 1 member B10 (Homo sapiens, UniProt O60218, Q114T) (O60218 whole entry Q114T): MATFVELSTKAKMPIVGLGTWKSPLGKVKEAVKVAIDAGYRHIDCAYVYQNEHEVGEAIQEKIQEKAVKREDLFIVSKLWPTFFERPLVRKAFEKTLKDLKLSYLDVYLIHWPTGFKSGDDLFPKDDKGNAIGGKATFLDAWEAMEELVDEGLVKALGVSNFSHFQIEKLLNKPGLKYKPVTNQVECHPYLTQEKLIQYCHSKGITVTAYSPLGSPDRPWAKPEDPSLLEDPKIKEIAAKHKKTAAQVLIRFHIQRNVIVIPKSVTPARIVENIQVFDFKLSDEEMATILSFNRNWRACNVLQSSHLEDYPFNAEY

U-937 [5] = test: Growth inhibition of AKR1B10-overexpressing human U937 cells at 0.2 uM by trypan blue dye exclusion assay; format: functional, cell-based
How it was run: (§1)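 U937 cells were transiently transfected with pGW1 plasmid carrying AKR1B10 cDNA and resuspended in fresh growth medium. They were seeded at 5 × 10⁴ cells/ml and treated with inhibitor for 0, 24, 48 and 72 h. Viable cells were counted by trypan blue exclusion.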

[6] = target: T1, Aldo-keto reductase family 1 member B10; conditions: HeLa, 0.2 uM
Target sequence in this assay (O60218 whole entry, looked up): as the sequence (O60218 whole entry) above

[7] = target: Aldo-keto reductase family 1 member B10 (Homo sapiens, UniProt O60218, W220Y); test: Competitive inhibition at human recombinant N-terminus His6-tagged AKR1B10 Trp220Tyr mutant expressed in Escherichia coli BL21 DE3 assessed as inhibition of NADP+ linked geraniol oxidation by fluorescence analysis
Chain of Aldo-keto reductase family 1 member B10 (Homo sapiens, UniProt O60218, W220Y) (O60218 whole entry W220Y): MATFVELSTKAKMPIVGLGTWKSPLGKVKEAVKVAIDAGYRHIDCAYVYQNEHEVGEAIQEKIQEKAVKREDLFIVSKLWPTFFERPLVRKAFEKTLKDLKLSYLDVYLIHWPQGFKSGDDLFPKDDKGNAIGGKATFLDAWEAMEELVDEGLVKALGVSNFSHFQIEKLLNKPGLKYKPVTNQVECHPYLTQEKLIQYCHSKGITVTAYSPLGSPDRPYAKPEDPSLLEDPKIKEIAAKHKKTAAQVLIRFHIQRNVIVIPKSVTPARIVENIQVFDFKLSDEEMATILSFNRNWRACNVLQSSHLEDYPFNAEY

[8] = target: T1, Aldo-keto reductase family 1 member B10; test: Competitive inhibition at human recombinant N-terminus His6-tagged AKR1B10 expressed in Escherichia coli BL21 DE3 assessed as inhibition of NADP+ linked geraniol oxidation by fluorescence analysis
How it was run: (§2)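 Recombinant wild-type or mutant AKR1B10 with N-terminal 6-His tag was expressed in E. coli BL21(DE3) pLysS and purified to homogeneity. The Phe123Ala mutant was made by site-directed mutagenesis. Kinetics used NADP+-linked geraniol oxidation, read by NADPH fluorescence (ex 340/em 455 nm) at 25 °C. Five substrate concentrations (0.5–5 × Km) were run with saturating coenzyme. Ki is the mean of at least three determinations.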
Target sequence in this assay (O60218 whole entry): as the sequence (O60218 whole entry) above

HeLa [9] = test: Cytotoxicity against human HeLa cells after 24 hrs by trypan blue dye exclusion assay; format: functional; conditions: read-out: LD50 (the source's name)
[10] = target: T2, Aldo-keto reductase family 1 member A1 (Homo sapiens) (UniProt P14550); test: Inhibition of human AKR1A1 at 30 uM
T2 sequence (whole entry): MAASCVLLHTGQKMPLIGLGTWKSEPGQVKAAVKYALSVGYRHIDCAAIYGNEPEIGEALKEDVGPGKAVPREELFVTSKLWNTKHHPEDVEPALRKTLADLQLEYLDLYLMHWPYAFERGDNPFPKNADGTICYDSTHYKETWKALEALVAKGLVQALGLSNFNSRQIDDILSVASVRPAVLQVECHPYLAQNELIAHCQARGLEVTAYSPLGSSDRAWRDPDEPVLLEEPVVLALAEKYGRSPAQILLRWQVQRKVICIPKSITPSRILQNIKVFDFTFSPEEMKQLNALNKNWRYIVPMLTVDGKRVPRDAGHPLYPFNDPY

[11] = target: Aldo-keto reductase family 1 member B10 (Homo sapiens, UniProt O60218, V301L); test: Competitive inhibition at human recombinant N-terminus His6-tagged AKR1B10 Val301Leu mutant expressed in Escherichia coli BL21 DE3 assessed as inhibition of NADP+ linked geraniol oxidation by fluorescence analysis
Chain of Aldo-keto reductase family 1 member B10 (Homo sapiens, UniProt O60218, V301L) (O60218 whole entry V301L): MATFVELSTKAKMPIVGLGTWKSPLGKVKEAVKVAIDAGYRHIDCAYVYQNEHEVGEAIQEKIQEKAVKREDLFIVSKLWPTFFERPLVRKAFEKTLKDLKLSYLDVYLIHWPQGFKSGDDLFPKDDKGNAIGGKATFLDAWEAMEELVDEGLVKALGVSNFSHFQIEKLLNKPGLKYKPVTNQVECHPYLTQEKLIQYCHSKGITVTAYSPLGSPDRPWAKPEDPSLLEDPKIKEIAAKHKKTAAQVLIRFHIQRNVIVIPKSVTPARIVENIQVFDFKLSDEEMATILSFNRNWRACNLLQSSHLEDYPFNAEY

[12] = target: Aldo-keto reductase family 1 member B10 (Homo sapiens, UniProt O60218, Q303S/V301L); test: Competitive inhibition at human recombinant N-terminus His6-tagged AKR1B10 Val301Leu/Gln303Ser double mutant expressed in Escherichia coli BL21 DE3 assessed as inhibition of NADP+ linked geraniol oxidation by fluorescence analysis
Chain of Aldo-keto reductase family 1 member B10 (Homo sapiens, UniProt O60218, Q303S/V301L) (O60218 whole entry V301L/Q303S): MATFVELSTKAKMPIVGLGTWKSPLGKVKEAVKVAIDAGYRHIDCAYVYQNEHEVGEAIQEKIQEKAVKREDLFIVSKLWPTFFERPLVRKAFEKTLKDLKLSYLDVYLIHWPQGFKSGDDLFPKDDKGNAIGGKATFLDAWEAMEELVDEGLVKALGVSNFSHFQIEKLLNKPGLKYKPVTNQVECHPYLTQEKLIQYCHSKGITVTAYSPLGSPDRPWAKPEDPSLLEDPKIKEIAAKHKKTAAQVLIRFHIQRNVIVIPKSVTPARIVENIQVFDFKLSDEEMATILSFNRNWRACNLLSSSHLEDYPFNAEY

HeLa [13] = test: Growth inhibition of human HeLa cells at 0.2 uM by trypan blue dye exclusion assay; format: functional, cell-based
[14] = target: Aldo-keto reductase family 1 member B10 (Homo sapiens, UniProt O60218, F123A); test: Competitive inhibition at human recombinant N-terminus His6-tagged AKR1B10 Phe123Ala mutant expressed in Escherichia coli BL21 DE3 assessed as inhibition of NADP+ linked geraniol oxidation by fluorescence analysis; how it was run: as §2
Chain of Aldo-keto reductase family 1 member B10 (Homo sapiens, UniProt O60218, F123A) (O60218 whole entry F123A): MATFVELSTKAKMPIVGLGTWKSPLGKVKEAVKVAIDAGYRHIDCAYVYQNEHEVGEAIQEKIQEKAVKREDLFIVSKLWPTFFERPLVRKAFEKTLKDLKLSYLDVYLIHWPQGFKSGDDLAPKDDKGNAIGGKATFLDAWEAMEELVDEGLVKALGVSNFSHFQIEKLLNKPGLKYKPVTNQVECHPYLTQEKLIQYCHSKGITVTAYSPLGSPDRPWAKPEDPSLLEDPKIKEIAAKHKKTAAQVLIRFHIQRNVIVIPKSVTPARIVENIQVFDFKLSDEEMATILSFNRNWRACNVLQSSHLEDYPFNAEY

[15] = target: Aldo-keto reductase family 1 member B10 (Homo sapiens, UniProt O60218, Q303S); test: Competitive inhibition at human recombinant N-terminus His6-tagged AKR1B10 Gln303Ser mutant expressed in Escherichia coli BL21 DE3 assessed as inhibition of NADP+ linked geraniol oxidation by fluorescence analysis
Chain of Aldo-keto reductase family 1 member B10 (Homo sapiens, UniProt O60218, Q303S) (O60218 whole entry Q303S): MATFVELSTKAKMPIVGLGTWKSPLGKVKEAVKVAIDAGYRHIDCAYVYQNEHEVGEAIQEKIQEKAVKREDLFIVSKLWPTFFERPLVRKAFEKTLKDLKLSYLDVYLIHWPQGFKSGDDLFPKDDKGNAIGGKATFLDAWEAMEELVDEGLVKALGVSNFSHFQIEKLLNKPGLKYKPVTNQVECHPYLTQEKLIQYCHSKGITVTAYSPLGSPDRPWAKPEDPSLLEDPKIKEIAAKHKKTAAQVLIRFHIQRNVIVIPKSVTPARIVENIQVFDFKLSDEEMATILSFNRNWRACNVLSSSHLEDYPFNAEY

[16] = target: T1, Aldo-keto reductase family 1 member B10; test: Inhibition of AKR1B10-mediated farnesal metabolism in human HeLa cells preincubated for 2 hrs measured after 6 hrs following [1-14C]farnesol addition; format: cell-based
How it was run: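 HeLa cells were transfected with pGW1-AKR1B10 and pretreated with inhibitor at a range of concentrations for 2 h. They were then incubated with [1-¹⁴C]farnesol for 6 h, and reduction of the resulting farnesal was analysed. Percent inhibition is the mean of duplicate experiments.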
Target sequence in this assay (O60218 whole entry): as the sequence (O60218 whole entry) above

[17] = target: Aldo-keto reductase family 1 member B10 (Homo sapiens, UniProt O60218, S304A); test: Competitive inhibition at human recombinant N-terminus His6-tagged AKR1B10 Ser304Ala mutant expressed in Escherichia coli BL21 DE3 assessed as inhibition of NADP+ linked geraniol oxidation by fluorescence analysis
Chain of Aldo-keto reductase family 1 member B10 (Homo sapiens, UniProt O60218, S304A) (O60218 whole entry S304A): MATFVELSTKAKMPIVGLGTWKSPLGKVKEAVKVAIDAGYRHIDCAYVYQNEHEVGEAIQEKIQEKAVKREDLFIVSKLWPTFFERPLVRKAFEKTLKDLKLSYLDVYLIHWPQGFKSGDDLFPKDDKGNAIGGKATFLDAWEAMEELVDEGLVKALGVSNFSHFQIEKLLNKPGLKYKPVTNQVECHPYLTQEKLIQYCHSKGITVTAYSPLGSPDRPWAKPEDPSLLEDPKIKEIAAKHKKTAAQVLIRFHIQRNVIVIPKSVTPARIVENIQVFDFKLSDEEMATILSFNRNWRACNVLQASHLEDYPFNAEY

U-937 [18] = test: Growth inhibition of AKR1B10-overexpressing human U937 cells at 1 uM by trypan blue dye exclusion assay; format: functional, cell-based; how it was run: as §1
[19] = target: T1, Aldo-keto reductase family 1 member B10; test: Competitive inhibition at human recombinant N-terminus His6-tagged AKR1B10 expressed in Escherichia coli BL21 DE3 assessed as inhibition of NADP+ linked geraniol oxidation by fluorescence analysis
Target sequence in this assay (O60218 whole entry): as the sequence (O60218 whole entry) above

Row | Structure (SMILES) | IC50 [1] [nM] | Ratio IC50 (Homo sapiens) | IC50 [2] [nM] | further results
1 | COc1cc(O)ccc1/C=C/C(=O)OCCc1ccccc1 | 13 | 554 | 7200 | –
2 | O=C(/C=C/c1ccc(O)cc1)OCc1ccccc1 | 130 | 17 | 2200 | –
3 | COc1cc(O)ccc1/C=C/C(=O)OCCCc1cccc(O)c1 | 6.2 | 790 | 4900 | growth inhibition (GI) (U-937 [3]): inactive; Ki [4]: 7.6 nM; growth inhibition (GI) (U-937 [5]): Active; inhibition [6]: Active; Ki [7]: 15 nM; Ki [8]: 2.6 nM; CC50 (HeLa [9]): 36000 nM; inhibition [10]: inactive; Ki [11]: 5.8 nM; Ki [12]: 23 nM; growth inhibition (GI) (HeLa [13]): inactive; Ki [14]: 5.1 nM; Ki [15]: 7.1 nM; IC50 [16]: 300 nM; Ki [17]: 3.5 nM
4 | COc1cc(O)ccc1/C=C/C(=O)OCCc1ccc(O)cc1 | 14 | 229 | 3200 | –
5 | CC(C)OC(=O)/C=C/c1ccc(O)cc1 [ISOPROPYL 3-(4-HYDROXYPHENYL)ACRYLATE] | 920 | 7 | 6100 | –
6 | O=C(O)/C=C/c1ccc(O)c(O)c1 [CAFFEIC ACID] | 90000 | – | – | –
7 | O=C(/C=C/c1ccc(O)c(O)c1)OCCc1ccccc1 [CAFFEIC ACID PHENETHYL ESTER] | 80 | 7 | 570 | growth inhibition (GI) (U-937 [3]): inactive; CC50 (HeLa [9]): 56000 nM; growth inhibition (GI) (U-937 [18]): Active; growth inhibition (GI) (HeLa [13]): inactive; Ki [19]: 46 nM
8 | O=C(/C=C/c1cccc(O)c1)OCCCc1ccccc1 | 3100 | 13 | 41000 | –
9 | COc1cc(O)ccc1/C=C/C(=O)OCCc1cccc(O)c1 | 13 | 562 | 7300 | –
10 | O=C(/C=C/c1ccc(O)c(O)c1)O[C@@H]1[C@H](O)C[C@@](O)(C(=O)O)C[C@H]1OC(=O)/C=C/c1ccc(O)c(O)c1 (relative stereo) | 240 | – | – | –
11 | O=C(/C=C/c1cccc(O)c1)OCCc1ccccc1 | 19000 | 4 | 73000 | –
12 | O=C(O)/C=C/c1ccc(O)cc1 [COUMARIC ACID] | 63000 | – | 76000 | –
13 | O=C(/C=C/c1ccc(O)c(O)c1)O[C@@H]1C[C@](O)(C(=O)O)C[C@@H](OC(=O)/C=C/c2ccc(O)c(O)c2)[C@H]1O (relative stereo) | 130 | – | 88 | –
14 | O=C(/C=C/c1ccccc1)OCCc1ccccc1 [PHENETHYL CINNAMATE] | 18000 | 1 | 23000 | –
15 | O=C(/C=C/c1ccc(O)c(O)c1)O[C@@H]1C[C@](O)(C(=O)O)C[C@@H](O)[C@H]1O (relative stereo) [CHLOROGENIC ACID] | 7900 | – | – | –
16 | COc1cc(O)ccc1/C=C/C(=O)OCCc1ccccc1O | 17 | 558 | 9500 | –
17 | O=C(/C=C/c1ccc(O)cc1)OCCc1ccccc1 | 69 | 31 | 2200 | –
18 | CC(C)=CCc1cc(/C=C/C(=O)O)ccc1O [DRUPANIN] | 49000 | – | 38000 | –
19 | COc1cc(O)ccc1/C=C/C(=O)OCCCc1ccccc1O | 9 | 766 | 6900 | –
20 | COc1cc(O)ccc1/C=C/C(=O)OCCCc1ccccc1 | 16 | 688 | 11000 | –
21 | CC(C)=CCc1cc(/C=C/C(=O)O)cc(CC=C(C)C)c1O [ARTEPILLIN] | 53000 | – | 23000 | –
22 | O=C(/C=C/c1ccc(O)cc1)OCCCc1ccccc1 | 21 | 52 | 1100 | –
23 | COc1cc(O)ccc1/C=C/C(=O)OCCCc1ccc(O)cc1 | 23 | 478 | 11000 | –
24 | O=C(/C=C/c1ccc(O)c(O)c1)OCc1ccccc1 [BENZYL CAFFEATE] | 210 | 2 | 400 | –
